Results on 17 compounds are retold here after ChEMBL document CHEMBL3600357 (J Med Chem, 2015).

For one series, the system named is SJSA-1. As to the kind of experiment: Inhibition of cell proliferation of human SJSA1 cells.
A short description of series [1]: Cmax in Sprague-Dawley rat at 3 mg/kg, po. The series is classed as ADME, organism-based. The conditions noted are these: in vivo. Details: dose 3 mg/kg, route oral. The method, boiled down:
(§1)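 Sprague-Dawley rats. IV dose given as a solution in NMP:PEG200 (10:90); 3 mg/kg PO given as a suspension in CMC:water:Tween (0.5:99:0.5). AUC and Cmax dose-normalized to 1 mg/kg. Mean ± SD from four rats.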

Series [2] concerns the target T1, Cytochrome P450 3A4 (Homo sapiens, UniProt P08684). The experiment in a line: Time dependent inhibition of CYP3A4 (unknown origin). The format is ADME.
Series [3] relates to Rattus norvegicus. As to the kind of experiment: AUC in Sprague-Dawley rat at 1 mg/kg, iv. The series is classed as ADME, organism-based. The conditions noted are these: in vivo. In outline: as §1
The nature of series [4]: Permeability in human Caco2 cells assessed as drug recovery during apical to basolateral transport. The conditions noted are these: Caco-2, read-out: Drug recovery. The series is classed as ADME, cell-based. In general terms: Passage across Caco-2 layers is used to estimate intestinal permeability.
Series [5] in a line: Terminal half life in Sprague-Dawley rat at 1 mg/kg, iv. The series is classed as ADME, organism-based. To be noted: Sprague-Dawley, in vivo, read-out: beta t1/2 (converted). In outline:
as §1

Series [6] has as its system Rattus norvegicus. As to the kind of experiment: AUC in Sprague-Dawley rat at 3 mg/kg, po. To be noted: in vivo. The format is ADME, organism-based. In outline:
as §1

Series [7] can be described thus: Tmax in Sprague-Dawley rat at 3 mg/kg, po. The format is ADME, organism-based. The conditions noted are these: in vivo.
The test system of series [8] is Rattus norvegicus. The experiment in a line: Oral bioavailability in Sprague-Dawley rat at 3 mg/kg. The format is ADME, organism-based. The conditions noted are these: in vivo. The method, boiled down: as §1
Series [9] in a line: Protein binding in Sprague-Dawley rat plasma by equilibrium dialysis method. The format is ADME, cell-free. To be noted: read-out: PPB. In outline:
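Rat plasma protein binding by rapid equilibrium dialysis (RED) in 100% plasma.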

Series [10] is described as follows: Clearance in Sprague-Dawley rat at 1 mg/kg, iv. To be noted: in vivo. The format is ADME, organism-based. In outline:
as §1

Series [11] in a line: Permeability from apical to basolateral side in human Caco2 cells. The series is classed as ADME, cell-based. The conditions noted are these: Caco-2.
A short description of series [12]: Equilibrium solubility in pH 6.8 buffer solution. The format is physicochemical. The method, boiled down:
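High-throughput equilibrium solubility assay at pH 6.8.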

For series [13], the target named is Voltage-gated inwardly rectifying potassium channel KCNH2 (Homo sapiens, UniProt Q12809). As to the kind of experiment: Inhibition of human ERG by radioligand binding assay.
Chain of Voltage-gated inwardly rectifying potassium channel KCNH2 (Q12809 whole entry): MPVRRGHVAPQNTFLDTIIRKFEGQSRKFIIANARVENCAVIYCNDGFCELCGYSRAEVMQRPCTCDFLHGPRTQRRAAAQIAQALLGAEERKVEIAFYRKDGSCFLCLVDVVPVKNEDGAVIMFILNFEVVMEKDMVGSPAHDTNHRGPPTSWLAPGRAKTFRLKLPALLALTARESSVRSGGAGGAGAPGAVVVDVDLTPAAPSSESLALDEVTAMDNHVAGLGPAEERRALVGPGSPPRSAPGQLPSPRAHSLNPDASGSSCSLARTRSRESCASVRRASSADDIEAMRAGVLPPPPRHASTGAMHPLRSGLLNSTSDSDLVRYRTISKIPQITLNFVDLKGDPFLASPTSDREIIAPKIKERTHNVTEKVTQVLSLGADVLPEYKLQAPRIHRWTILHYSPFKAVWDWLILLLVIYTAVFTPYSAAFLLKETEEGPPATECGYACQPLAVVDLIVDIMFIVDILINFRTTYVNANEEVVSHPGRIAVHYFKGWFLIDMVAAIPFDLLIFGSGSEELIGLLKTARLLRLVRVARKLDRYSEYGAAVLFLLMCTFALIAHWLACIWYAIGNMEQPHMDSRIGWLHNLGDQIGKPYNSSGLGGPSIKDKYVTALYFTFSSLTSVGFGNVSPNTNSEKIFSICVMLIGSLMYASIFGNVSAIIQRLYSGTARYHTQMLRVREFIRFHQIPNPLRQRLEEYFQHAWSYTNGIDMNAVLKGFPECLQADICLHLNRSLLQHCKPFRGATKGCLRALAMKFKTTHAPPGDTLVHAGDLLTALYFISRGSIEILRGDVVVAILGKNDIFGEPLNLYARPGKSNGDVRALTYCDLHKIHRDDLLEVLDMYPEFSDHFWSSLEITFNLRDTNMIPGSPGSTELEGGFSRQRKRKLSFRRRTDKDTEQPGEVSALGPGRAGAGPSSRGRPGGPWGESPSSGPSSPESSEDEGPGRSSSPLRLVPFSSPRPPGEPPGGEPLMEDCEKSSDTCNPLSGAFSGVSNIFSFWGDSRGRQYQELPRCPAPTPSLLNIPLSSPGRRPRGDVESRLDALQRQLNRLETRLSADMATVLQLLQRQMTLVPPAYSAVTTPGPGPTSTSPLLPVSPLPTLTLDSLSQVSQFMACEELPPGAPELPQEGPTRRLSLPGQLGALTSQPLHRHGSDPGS
Series [14] in a line: Half life in rat liver microsomes. The format is ADME.
Series [15] in a line: Intrinsic clearance in rat liver microsomes. The conditions noted are these: read-out: CLH. The series is classed as ADME. In general terms: Liver microsomes are a subcellular fraction often used to study metabolism.
Series [16] can be described thus: Volume of distribution at steady state in Sprague-Dawley rat at 1 mg/kg, iv. The format is ADME, organism-based. The conditions noted are these: Sprague-Dawley, in vivo, read-out: Vdss.
Series [17] is described as follows: Permeability from basolateral to apical side in human Caco2 cells. The series is classed as ADME, cell-based. To be noted: Caco-2.
The nature of series [18]: Octanol water partition coefficient, logP of the compound. The format is physicochemical.
Series [19] concerns the target T1, Cytochrome P450 3A4. The experiment in a line: Time dependent inhibition of CYP3A4 in human liver microsomes. The format is ADME.
The nature of series [20]: Intrinsic clearance in human liver microsomes. The format is ADME. To be noted: read-out: CLH.
For series [21], the target named is Tumour suppressor p53/oncoprotein Mdm2 (Homo sapiens, UniProt Q00987). The experiment in a line: Inhibition of MDM2/p53 interaction (unknown origin) using biotinylated MDM2 and Cy5-p53 (18 to 26 amino acids) by TR-FRET assay. The format is protein assay. (TR-FRET usually uses a lanthanide donor and a delayed reading to cut background.)
Chain of Tumour suppressor p53/oncoprotein Mdm2 (P04637 whole entry, the tested form may be a part): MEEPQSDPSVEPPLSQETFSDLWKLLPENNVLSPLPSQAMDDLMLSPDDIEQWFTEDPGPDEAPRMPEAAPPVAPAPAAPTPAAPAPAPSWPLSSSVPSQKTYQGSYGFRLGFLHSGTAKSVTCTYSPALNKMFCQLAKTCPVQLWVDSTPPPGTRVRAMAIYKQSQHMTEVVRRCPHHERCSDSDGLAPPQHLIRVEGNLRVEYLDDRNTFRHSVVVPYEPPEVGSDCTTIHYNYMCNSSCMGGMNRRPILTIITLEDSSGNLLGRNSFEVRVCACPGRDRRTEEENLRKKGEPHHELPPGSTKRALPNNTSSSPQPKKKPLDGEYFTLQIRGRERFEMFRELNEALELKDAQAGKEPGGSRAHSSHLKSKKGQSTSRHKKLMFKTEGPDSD
Chain of Tumour suppressor p53/oncoprotein Mdm2 (Q00987 whole entry, the tested form may be a part): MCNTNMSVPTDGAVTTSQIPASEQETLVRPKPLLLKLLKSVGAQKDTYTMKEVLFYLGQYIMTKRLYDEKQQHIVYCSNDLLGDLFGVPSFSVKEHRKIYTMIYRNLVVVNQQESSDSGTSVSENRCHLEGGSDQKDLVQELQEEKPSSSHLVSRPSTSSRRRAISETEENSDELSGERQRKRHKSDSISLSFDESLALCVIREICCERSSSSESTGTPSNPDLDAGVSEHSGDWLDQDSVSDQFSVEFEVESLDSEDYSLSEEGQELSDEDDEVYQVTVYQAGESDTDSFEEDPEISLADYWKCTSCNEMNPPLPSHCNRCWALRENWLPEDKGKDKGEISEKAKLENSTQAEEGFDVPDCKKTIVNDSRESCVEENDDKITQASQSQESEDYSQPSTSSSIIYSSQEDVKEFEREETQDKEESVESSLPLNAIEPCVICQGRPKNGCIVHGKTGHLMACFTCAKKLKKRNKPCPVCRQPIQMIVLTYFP
A short description of series [22]: Intrinsic clearance in monkey liver microsomes. The series is classed as ADME, Macaca mulatta. The conditions noted are these: rhesus monkey, read-out: CLH.
In series [23] the target is E3 ubiquitin-protein ligase Mdm2 (Canis lupus familiaris, UniProt P56950). The experiment in a line: Inhibition of dog MDM2 by TR-FRET assay.
Chain of E3 ubiquitin-protein ligase Mdm2 (Canis lupus familiaris, UniProt P56950) (P56950 whole entry): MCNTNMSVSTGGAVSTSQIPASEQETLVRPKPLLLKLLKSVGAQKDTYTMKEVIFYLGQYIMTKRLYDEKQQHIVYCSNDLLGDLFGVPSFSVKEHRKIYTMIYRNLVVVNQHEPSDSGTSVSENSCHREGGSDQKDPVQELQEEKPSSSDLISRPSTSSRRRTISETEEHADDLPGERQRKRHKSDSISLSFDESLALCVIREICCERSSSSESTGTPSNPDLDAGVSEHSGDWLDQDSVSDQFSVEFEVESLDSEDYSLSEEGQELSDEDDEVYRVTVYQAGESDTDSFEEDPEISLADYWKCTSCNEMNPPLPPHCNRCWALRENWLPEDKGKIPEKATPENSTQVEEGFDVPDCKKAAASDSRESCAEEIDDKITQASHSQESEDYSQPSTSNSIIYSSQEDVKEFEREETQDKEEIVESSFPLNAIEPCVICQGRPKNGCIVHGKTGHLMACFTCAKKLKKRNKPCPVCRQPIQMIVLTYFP
For series [24], the target named is E3 ubiquitin-protein ligase Mdm2 (Mus musculus, UniProt P23804). As to the kind of experiment: Inhibition of mouse MDM2 by TR-FRET assay.
Chain of E3 ubiquitin-protein ligase Mdm2 (Mus musculus, UniProt P23804) (P23804 whole entry): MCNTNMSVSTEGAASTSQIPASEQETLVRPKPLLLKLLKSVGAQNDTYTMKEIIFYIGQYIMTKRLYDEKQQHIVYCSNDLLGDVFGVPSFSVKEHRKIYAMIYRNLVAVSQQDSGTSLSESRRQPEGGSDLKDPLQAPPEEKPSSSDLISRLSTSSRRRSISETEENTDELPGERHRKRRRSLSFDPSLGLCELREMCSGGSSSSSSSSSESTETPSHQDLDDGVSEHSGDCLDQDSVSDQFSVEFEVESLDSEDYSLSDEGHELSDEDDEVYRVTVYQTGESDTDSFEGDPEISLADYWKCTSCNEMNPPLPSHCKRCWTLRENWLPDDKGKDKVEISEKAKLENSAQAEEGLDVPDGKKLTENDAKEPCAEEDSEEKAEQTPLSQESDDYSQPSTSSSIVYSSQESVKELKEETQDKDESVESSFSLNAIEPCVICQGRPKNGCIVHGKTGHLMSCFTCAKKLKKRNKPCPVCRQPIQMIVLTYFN
Series [25] is described as follows: Inhibition of rat MDM2 by TR-FRET assay.

As a reminder, the GI50 is the concentration giving 50% growth inhibition. A word on the Cmax: it is the peak of the concentration-time curve. As usually defined, the AUC is the area under the concentration-time curve, a measure of exposure. What is called Tmax is the time at which the peak concentration occurs. By clearance is commonly meant the rate of elimination divided by the concentration. By Papp A→B is commonly meant how fast a substance crosses the layer from the apical side. As usually defined, the thermodynamic solubility is the concentration in solution at equilibrium with solid. A word on the IC50: it is the concentration needed to halve the response being measured. The term Papp B→A denotes how fast a substance crosses the layer from the basolateral side. What is called logP is a log measure of how a compound divides between an organic and an aqueous phase. The Ki is a measure of affinity in units of concentration, obtained from inhibition or displacement.

T1 sequence (P08684 whole entry): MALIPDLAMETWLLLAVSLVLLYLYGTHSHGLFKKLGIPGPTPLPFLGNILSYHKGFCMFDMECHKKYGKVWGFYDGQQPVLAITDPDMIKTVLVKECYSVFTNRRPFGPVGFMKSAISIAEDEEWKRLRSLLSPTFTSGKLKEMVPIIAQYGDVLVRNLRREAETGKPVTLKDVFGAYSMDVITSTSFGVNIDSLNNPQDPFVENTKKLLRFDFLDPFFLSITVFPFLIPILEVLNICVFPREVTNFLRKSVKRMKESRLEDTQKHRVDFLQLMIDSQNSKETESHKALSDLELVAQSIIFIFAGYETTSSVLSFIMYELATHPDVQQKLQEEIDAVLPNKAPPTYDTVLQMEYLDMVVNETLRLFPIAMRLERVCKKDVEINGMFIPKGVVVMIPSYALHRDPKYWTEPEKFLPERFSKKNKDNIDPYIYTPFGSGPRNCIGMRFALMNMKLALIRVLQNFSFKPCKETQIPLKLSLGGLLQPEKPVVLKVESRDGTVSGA

`CC[C@@H](C)Oc1cc2c(cc1OC)CC(=O)N(c1ccc(N(C)Cc3ccncc3)cc1)C2c1ccc(Cl)cc1` (stereo not given in full): in the series on SJSA-1, it took 3.86 µM to inhibit growth by half (GI50).
Turning to `CC[C@@H](C)Oc1cc2c(cc1OC)CC(=O)N(c1ccc(N(C)Cc3ccncc3)cc1)[C@H]2c1ccc(Cl)cc1`, growth in the series on SJSA-1 was halved (GI50) at 1.21 µM.
In the series on SJSA-1, `CC[C@@H](C)Oc1cc2c(cc1OC)CC(=O)N(c1ccc(N(C)Cc3ccncc3)cc1)[C@@H]2c1ccc(Cl)cc1` registered a GI50 of 29.6 µM.
In turn, `CC[C@@H](C)Oc1cc2c(cc1OC)CC(=O)N(c1ccc(N(C)CC3CCNCC3)cc1)C2c1ccc(Cl)cc1` (stereo not given in full) displayed a GI50 in the series on SJSA-1 of 1.09 µM.
Compound `CC[C@@H](C)Oc1cc2c(cc1OC)CC(=O)N(c1ccc(N(C)C[C@H]3CC[C@H](N)CC3)cc1)C2c1ccc(Cl)cc1` (stereo not given in full) gave a GI50 in the series with SJSA-1 of 2.85 µM.
On to `CC[C@@H](C)Oc1cc2c(cc1OC)CC(=O)N(c1ccc(N(C)C[C@H]3CC[C@H](N(C)C)CC3)cc1)C2c1ccc(Cl)cc1` (stereo not given in full), for which the GI50 in the series with SJSA-1 came to 1.13 µM.
In the case of `CC[C@@H](C)Oc1cc2c(cc1OC)CC(=O)N(c1ccc(N(C)C[C@H]3CC[C@H](N(C)C)CC3)cc1)[C@H]2c1ccc(Cl)cc1`, the concentration in [1] peaked (Cmax) at 17.6 nM. On Cytochrome P450 3A4 [2], this compound displayed a K of 0.042 min⁻¹. Moreover, the AUC with Rattus norvegicus [3] was 1.574 µM·h; with Rattus norvegicus [6], 0.297 µM·h. For the same compound, in series [4], the recovery was below 30%. Further, the half-life is 19.1 h in [5] and 4.1 h in series [14]. In addition, the Tmax in [7] is 7 h. The same compound displayed a F with Rattus norvegicus [8] of 18%. The fraction unbound in [9] was below 0.01. In series [10], this compound yielded a clearance of 15 mL/min/kg. In series [11], this compound gave a Papp A→B of 0.08 ×10⁻⁶ cm/s. The thermodynamic solubility in series [12] is above 1000 µM. This compound registered an IC50 in series [13] of 1.3 µM. The microsomal CLint in series [15] came to 5.6 µL/min/mg. The same compound had a 50% growth inhibitory concentration (GI50) in the series on SJSA-1 of 0.94 µM. Moreover, the Vd in [16] worked out at 23.9 L/kg. Besides, the Papp B→A in series [17] was found to be 0.12 ×10⁻⁶ cm/s.
`COc1cc2c(cc1OC(C)C)[C@H](c1ccc(Cl)cc1)N(c1ccc(N(C)C[C@H]3CC[C@H](N(C)C)CC3)cc1)C(=O)C2`: in [18], the logP was above 4.2. In the series with SJSA-1, the GI50 was 0.71 µM. This compound returned an IC50 on Cytochrome P450 3A4 [19] of 9.4 µM. The microsomal CLint in [20] was found to be 4.6 µL/min/mg.
Turning to `CCC(=O)N[C@H]1CC[C@H](CN(C)c2ccc(N3C(=O)Cc4cc(OC)c(O[C@H](C)CC)cc4[C@@H]3c3ccc(Cl)cc3)cc2)CC1`, the IC50 in series [21] is 0.02 µM; in series [13] it was above 30 µM. The same compound displayed a GI50 in the series on SJSA-1 of 4.96 µM.
Take `COc1cc2c(cc1OC(C)C)[C@H](c1ccc(Cl)cc1)N(c1ccc(N(C)C[C@H]3CC[C@H](N4CNC(=O)C4)CC3)cc1)C(=O)C2`: in series [21], the IC50 came to 0.0017 µM. In the series with SJSA-1, this compound registered a GI50 of 0.6 µM.
`COc1cc2c(cc1OC(C)C)[C@H](c1ccc(Cl)cc1)N(c1ccc(N(C)C[C@H]3CC[C@H](N4CCNC(=O)C4)CC3)cc1)C(=O)C2`: the Cmax in series [1] was determined as 74.6 nM. For the same compound, the AUC with Rattus norvegicus [3] came out at 2.154 µM·h; in the series with Rattus norvegicus [6], 1.018 µM·h. In series [5], the half-life is 9.3 h. Also, the F in the series with Rattus norvegicus [8] is on record as 49%. Further, the fraction unbound in series [9] is below 0.01. For the same compound, the values for the IC50 (in series [13]; against Cytochrome P450 3A4 [19]) were 16 µM and 11.3 µM, respectively. Also, the logP in [18] stood at 5.3. For the same compound, growth with SJSA-1 was halved (GI50) at 0.35 µM. The microsomal CLint in series [20] amounted to 3.4 µL/min/mg; in series [22] it was 79.7 µL/min/mg. Moreover, the Vd in series [16] is 8 L/kg.
In the case of `COc1cc2c(cc1OC(C)C)[C@H](c1ccc(Cl)cc1)N(c1ccc(N(C)C[C@H]3CC[C@H](N(C)C)CC3)nc1)C(=O)C2`, the IC50 in [21] was 0.0016 µM; against Cytochrome P450 3A4 [19], 5 µM. The logP in series [18] is above 6.3. In series [20], the microsomal CLint is 78.3 µL/min/mg.
With `COc1cc2c(cc1OC(C)C)[C@H](c1ccc(Cl)cc1)N(c1ccc(N(C)C[C@H]3CC[C@H](N4CC(=O)N(C)C4)CC3)nc1)C(=O)C2`, the IC50 in series [21] was determined as 0.0114 µM; at Cytochrome P450 3A4 [19] it was 13.2 µM. In series [18], this compound showed a logP of 4.4. The microsomal CLint amounted to 157 µL/min/mg in series [20] and 224 µL/min/mg in [22].
With `COc1cc2c(cc1OC(C)C)[C@H](c1ccc(Cl)cc1)N(c1ccc(N(C)C[C@H]3CC[C@H](N4CCN(C)C(=O)C4)CC3)nc1)C(=O)C2`, the logP in [18] amounted to 4.8. Further, the IC50 at Cytochrome P450 3A4 [19] was above 20 µM. Further, the values for the microsomal CLint in series [20] and in series [22] were 151 µL/min/mg and 279 µL/min/mg, respectively.
On the same counts, the results for `COc1cc2c(cc1OC(C)C)[C@H](c1ccc(Cl)cc1)N(c1ccc(N(C)C[C@H]3CC[C@H](N4CCN(C)C(=O)C4)CC3)cn1)C(=O)C2` are 4.6, above 20 µM, 156 µL/min/mg and 355 µL/min/mg.
`COc1cc2c(cc1OC(C)C)[C@H](c1ccc(Cl)cc1)N(c1cnc(N(C)C[C@H]3CC[C@H](N4CCN(C)C(=O)C4)CC3)cn1)C(=O)C2` registered a logP in [18] of 4.6. The same compound gave an IC50 at Cytochrome P450 3A4 [19] above 20 µM. The microsomal CLint in [20] came to 220 µL/min/mg; in [22] it was 420 µL/min/mg.
For `COc1ccc(C2=N[C@@H](c3ccc(Cl)cc3)[C@@H](c3ccc(Cl)cc3)N2C(=O)N2CCNC(=O)C2)c(OC(C)C)c1` [NUTLIN-3], the Ki in series [23] is 0.0105 µM; in series [24], 0.0199 µM; in series [25], 0.0126 µM.
